Assay results from ChEMBL document CHEMBL3400013, “Synthesis and biological activity evaluation of hydrazone derivatives based on a Tröger's base skeleton” (Bioorg Med Chem, 2015).
pIC50: −log10 of the molar value. Activity calls are given as the source filed them. The rule behind the calls is not given here.

Assays:
[1] = test system: Staphylococcus haemolyticus; assay: Antimicrobial activity against methicillin-resistant Staphylococcus haemolyticus A1/16568 up to 200 uM after 24 to 48 hrs by broth microdilution method; format: functional, organism-based
[2] = Metal chelating activity of the compound assessed as formation of Ca2+ complex by UV-vis spectrometry; format: physicochemical
CCRF-CEM [3] = assay: Cell cycle arrest in human CCRF-CEM cells assessed as accumulation at S phase at 5 times IC50 after 24 hrs by propidium iodide staining-based flow cytometry; format: functional
Method in brief: (§1)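 Cells were then fixed in 70% ethanol, washed in hypotonic citrate buffer, treated with RNase (50 µg/mL) and stained with propidium iodide. Flow cytometry used a 488 nm laser. Apoptosis was scored as the percentage of particles with propidium content below G0/G1.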

Nucleic Acid [4] = assay: Binding affinity to DNA (unknown origin) assessed as DNA intercalation by UV-visible spectrophotometry in presence of Zn2+; format: nucleic-acid assay
Candida parapsilosis = assay: Antifungal activity against Candida parapsilosis up to 200 uM after 24 to 48 hrs by broth microdilution method; format: functional, organism-based
CCRF-CEM [5] = assay: Induction of apoptosis in human CCRF-CEM cells assessed as apoptotic cells at IC50 after 24 hrs by propidium iodide staining-based flow cytometry; format: functional; method in brief: as §1
[6] = Metal chelating activity of the compound assessed as formation of Cu2+ complex by UV-vis spectrometry; format: physicochemical
[7] = Cytostatic activity against human K562-TAX cells after 72 hrs by MTT assay; format: functional, cell-based
Method in brief: (§2)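 Cells were seeded at 25,000–30,000 per well and pre-incubated for 24 h at 37°C in 5% CO2. Four-fold compound dilutions were added in duplicate and incubated for 72 h. MTT was added for 1–4 h, and formazan was dissolved in 10% aq SDS (pH 5.5) overnight at 37°C. OD was read at 540 nm. IC50 came from dose-response curves, mean ± SD of eight independent experiments.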

Nucleic Acid [8] = assay: Binding affinity to DNA (unknown origin) assessed as DNA intercalation by UV-visible spectrophotometry in presence of Ni2+; format: nucleic-acid assay
BJ [9] = assay: Selectivity index, ratio of IC50 for human BJ cells to IC50 for human CCRF-CEM cells; format: functional; conditions: pooled result: one value given for 2 cell lines, strains, targets or settings
Candida albicans = assay: Antifungal activity against Candida albicans up to 200 uM after 24 to 48 hrs by broth microdilution method; format: functional, organism-based
Pseudomonas aeruginosa [10] = assay: Antimicrobial activity against Pseudomonas aeruginosa CCM 395 up to 200 uM after 24 to 48 hrs by broth microdilution method; format: functional, organism-based
[11] = Metal chelating activity of the compound assessed as formation of Mg2+ complex by UV-vis spectrometry; format: physicochemical
Nucleic Acid [12] = assay: Binding affinity to DNA (unknown origin) assessed as DNA intercalation by UV-visible spectrophotometry in presence of Cu2+; format: nucleic-acid assay
[13] = Metal chelating activity of the compound assessed as formation of Co2+ complex by UV-vis spectrometry; format: physicochemical
BJ [14] = assay: Selectivity index, ratio of IC50 for human BJ cells to IC50 for human K562-TAX cells; format: functional
[15] = Metal chelating activity of the compound assessed as formation of Fe2+ complex by UV-vis spectrometry; format: physicochemical
BJ [16] = assay: Selectivity index, ratio of IC50 for human BJ cells to IC50 for human K562 cells; format: functional
K562 [17] = assay: Selectivity index, ratio of IC50 for human MRC5 cells to IC50 for human K562 cells; format: functional
K562 [18] = assay: Cytostatic activity against human K562 cells after 72 hrs by MTT assay; format: functional, cell-based; conditions: K562, 72 h; method in brief: as §2
HCT-116 = assay: Selectivity index, ratio of IC50 for human MRC5 cells to IC50 for human HCT116 cells; format: functional
CCRF-CEM [19] = assay: Cell cycle arrest in human CCRF-CEM cells assessed as accumulation at G0/G1 phase at 5 times IC50 after 24 hrs by propidium iodide staining-based flow cytometry; format: functional; method in brief: as §1
Escherichia coli [20] = assay: Antimicrobial activity against multidrug-resistant Escherichia coli C/16702 up to 200 uM after 24 to 48 hrs by broth microdilution method; format: functional, organism-based
Nucleic Acid [21] = assay: Binding affinity to DNA (unknown origin) assessed as DNA intercalation by UV-visible spectrophotometry in presence of Fe3+; format: nucleic-acid assay
[22] = Cytostatic activity against human HCT116 cells after 72 hrs by MTT assay; format: functional, cell-based; conditions: HCT-116, 72 h; method in brief: as §2
[23] = Metal chelating activity of the compound assessed as formation of Cr3+ complex by UV-vis spectrometry; format: physicochemical
CCRF-CEM [24] = assay: Induction of apoptosis in human CCRF-CEM cells assessed as mitotic cells at 5 times IC50 after 24 hrs by pH3Ser10+ labeling-based flow cytometry; format: functional
CCRF-CEM [25] = assay: Cell cycle arrest in human CCRF-CEM cells assessed as accumulation at G0/G1 phase at IC50 after 24 hrs by propidium iodide staining-based flow cytometry; format: functional; method in brief: as §1
CCRF-CEM [26] = assay: Cell cycle arrest in human CCRF-CEM cells assessed as accumulation at S phase at IC50 after 24 hrs by propidium iodide staining-based flow cytometry; format: functional; method in brief: as §1
Pseudomonas aeruginosa [27] = assay: Antimicrobial activity against multidrug-resistant Pseudomonas aeruginosa A/16575 up to 200 uM after 24 to 48 hrs by broth microdilution method; format: functional, organism-based
Enterococcus faecalis = assay: Antimicrobial activity against Enterococcus faecalis CCM 4224 up to 200 uM after 24 to 48 hrs by broth microdilution method; format: functional, organism-based
Escherichia coli [28] = assay: Antimicrobial activity against Escherichia coli CCM 3954 up to 200 uM after 24 to 48 hrs by broth microdilution method; format: functional, organism-based
A549 = assay: Selectivity index, ratio of IC50 for human BJ cells to IC50 for human A549 cells; format: functional
Staphylococcus aureus [29] = assay: Antimicrobial activity against Staphylococcus aureus CCM 3953 up to 200 uM after 24 to 48 hrs by broth microdilution method; format: functional, organism-based
CCRF-CEM [30] = assay: Induction of apoptosis in human CCRF-CEM cells assessed as inhibition of RNA synthesis at IC50 after 24 hrs by propidium iodide/BrU staining by flow cytometry; format: functional; parameters: scale not given: the % may be the effect or the level left
CCRF-CEM [31] = assay: Cytostatic activity against human CCRF-CEM cells after 72 hrs by MTT assay; format: functional, cell-based; method in brief: as §2
[32] = Metal chelating activity of the compound assessed as formation of Ni2+ complex by UV-vis spectrometry; format: physicochemical
Staphylococcus aureus [33] = assay: Antimicrobial activity against methicillin-resistant Staphylococcus aureus MRSA 4591 up to 200 uM after 24 to 48 hrs by broth microdilution method; format: functional, organism-based
BJ [34] = assay: Selectivity index, ratio of IC50 for human BJ cells to IC50 for human p53-/- HCT116 cells; format: functional
BJ [35] = assay: Selectivity index, ratio of IC50 for human BJ cells to IC50 for human HCT116 cells; format: functional
[36] = Cytostatic activity against human p53-/- HCT116 cells after 72 hrs by MTT assay; format: functional, cell-based; conditions: HCT-116, 72 h; method in brief: as §2
MRC5 = assay: Cytostatic activity against human MRC5 cells after 72 hrs by MTT assay; format: ADME, cell-based; conditions: MRC5, 72 h; method in brief: as §2
Candida tropicalis = assay: Antifungal activity against Candida tropicalis up to 200 uM after 24 to 48 hrs by broth microdilution method; format: functional, organism-based
[37] = Cytostatic activity against human CEM-DNR cells after 72 hrs by MTT assay; format: functional, cell-based; method in brief: as §2

O=C(N/N=C/c1ccccc1O)c1ccc2c3c(ccc2c1)N1Cc2c(ccc4cc(C(=O)N/N=C/c5ccccc5O)ccc24)N(C3)C1
Activity [1]: inactive | Activity [2]: Not Active | Activity (CCRF-CEM [3]): 37.75% | Activity (Nucleic Acid [4]): Active | Activity (Candida parapsilosis): inactive | Activity (CCRF-CEM [5]): 18.07% | Activity [6]: Active | pIC50 [7]: 6.08 | Activity (Nucleic Acid [8]): Active | Ratio IC50 (BJ [9]): 0.9 | Activity (Candida albicans): inactive | Activity (Pseudomonas aeruginosa [10]): inactive | Activity [11]: Not Active | Activity (Nucleic Acid [12]): Active | Activity [13]: Active | Ratio IC50 (BJ [14]): 0.4 | Activity [15]: Not Active | Ratio IC50 (BJ [16]): 0.6 | Ratio IC50 (K562 [17]): 0.6 | pIC50 (K562 [18]): 6.24 | Ratio IC50 (HCT-116): 0.8 | Activity (CCRF-CEM [19]): 43.33% | Activity (Escherichia coli [20]): inactive | Activity (Nucleic Acid [21]): Active | pIC50 [22]: 6.41 | Activity [23]: Not Active | Activity (CCRF-CEM [24]): 0.01% | Activity (CCRF-CEM [25]): 30.6% | Activity (CCRF-CEM [26]): 50.31% | Activity (Pseudomonas aeruginosa [27]): inactive | Activity (Enterococcus faecalis): inactive | Activity (Escherichia coli [28]): inactive | Ratio IC50 (A549): 0.3 | Activity (Staphylococcus aureus [29]): inactive | Activity (CCRF-CEM [30]): 59.79% | pIC50 (CCRF-CEM [31]): 6.44 | Activity [32]: Active | Activity (Staphylococcus aureus [33]): inactive | Ratio IC50 (BJ [34]): 1.7 | Ratio IC50 (BJ [35]): 0.8 | pIC50 [36]: 6.72 | pIC50 (MRC5): 6.41 | Activity (Candida tropicalis): inactive | pIC50 [37]: 5.37

COC(=O)c1ccc(O)c(/C=N/NC(=O)c2ccc3c4c(ccc3c2)N2Cc3c(ccc5cc(C(=O)N/N=C/c6cc(C(=O)OC)ccc6O)ccc35)N(C4)C2)c1
Activity [1]: inactive | Activity [2]: Not Active | Activity (CCRF-CEM [3]): 55.48% | Activity (Nucleic Acid [4]): Active | Activity (Candida parapsilosis): inactive | Activity (CCRF-CEM [5]): 12.85% | Activity [6]: Active | pIC50 [7]: 4.67 | Activity (Nucleic Acid [8]): Active | Ratio IC50 (BJ [9]): 16.3 | Activity (Candida albicans): inactive | Activity (Pseudomonas aeruginosa [10]): inactive | Activity [11]: Not Active | Activity (Nucleic Acid [12]): Active | Activity [13]: Active | Ratio IC50 (BJ [14]): 4.3 | Activity [15]: Not Active | Ratio IC50 (BJ [16]): 9.4 | Ratio IC50 (K562 [17]): 9.4 | pIC50 (K562 [18]): 5.01 | Ratio IC50 (HCT-116): 8.9 | Activity (CCRF-CEM [19]): 31.26% | Activity (Escherichia coli [20]): inactive | Activity (Nucleic Acid [21]): Active | pIC50 [22]: 4.99 | Activity [23]: Not Active | Activity (CCRF-CEM [24]): 0.86% | Activity (CCRF-CEM [25]): 48.63% | Activity (CCRF-CEM [26]): 38.54% | Activity (Pseudomonas aeruginosa [27]): inactive | Activity (Enterococcus faecalis): inactive | Activity (Escherichia coli [28]): inactive | Ratio IC50 (A549): 7.7 | Activity (Staphylococcus aureus [29]): inactive | Activity (CCRF-CEM [30]): 28.66% | pIC50 (CCRF-CEM [31]): 5.25 | Activity [32]: Active | Activity (Staphylococcus aureus [33]): inactive | Ratio IC50 (BJ [34]): 9.7 | Ratio IC50 (BJ [35]): 8.9 | pIC50 [36]: 5.02 | pIC50 (MRC5): 4.02 | Activity (Candida tropicalis): inactive | pIC50 [37]: 4.55
